Measurements from different studies.
CDK3 with cyclin E: Cyclin-dependent kinase 3, with cyclin E (CDK3, Homo sapiens, UniProt Q00526)
CDK3 with cyclin E2: Cyclin-dependent kinase 3, with cyclin E2 (CDK3, Homo sapiens, UniProt Q00526)
CDK3: Cyclin-dependent kinase 3 (CDK3, Homo sapiens, UniProt Q00526)
CDK3 with cyclin E1: Cyclin-dependent kinase 3, with cyclin E1 (CDK3, Homo sapiens, UniProt Q00526)

SMILES	target	observed	action	technique	tested at	quantity	result
COc1cc(Cl)c(C(=O)N[C@@H](CN[C@H]2CC[C@@H](N)CC2)Cc2ccc(C#N)cc2)cc1-c1ccc(CN[C@H](C)c2ccc(C)cc2)o1	CDK3 with cyclin E	enzyme activity	inhibitor	–	1 µM	remaining activity	99%
Cc1sc(C(=O)NC2COC2)cc1-n1cc(NC(=O)Nc2c(F)cccc2Cl)cn1	CDK3 with cyclin E2	enzyme activity	inhibitor	–	10 µM	remaining activity	103%
CN1CC(Oc2cnc(C#N)cc2-c2ccn3nc(NC(=O)C4CC4)cc3c2)C1	CDK3 with cyclin E	enzyme activity	inhibitor	–	1 µM	inhibition	4%
CO[C@@H](C)c1c(Nc2ccc([C@@H](N(C)C(=O)C3CCS(=O)(=O)CC3)C(F)(F)F)cc2)cnc2cc(Cl)nn12	CDK3	cell-free assay	–	competition with immobilised ligand	1 µM	remaining binding	88%
Nc1ncnc2occ(-c3ccc(NC(=O)Nc4cc(C(F)(F)F)ccc4F)cc3)c12	CDK3	cell-free assay	inhibitor	–	20 µM	remaining signal	0.05%
CCN(CC)CCNC(=O)c1c(C)[nH]c(/C=C2\C(=O)Nc3ccc(F)cc32)c1C	CDK3 with cyclin E	enzyme activity	inhibitor	–	10 µM	inhibition	41%
CS(=O)(=O)Nc1cccc(-c2csc(NC(=O)CSc3nc4nccnc4c(=O)n3CCc3ccccc3)n2)c1	CDK3 with cyclin E1	enzyme activity	inhibitor	–	10 µM	inhibition	2%
O=C(NCc1ncc(C(F)(F)F)cc1Cl)c1ccc2c(c1)C1(CCS(=O)(=O)CC1)[C@@H](C1CC1)N2S(=O)(=O)c1ccc(F)cc1	CDK3	cell-free assay	–	competition with immobilised ligand	1 µM	remaining binding	41%
Oc1cccc(-c2nc(N3CCOCC3)c3oc4ncccc4c3n2)c1	CDK3 with cyclin E	cell-free assay	–	–	0.5 µM	remaining signal	93.9%
Cc1cc(NC(=O)c2cccc3cc(-c4cccc5[nH]nc(N)c45)ccc23)ccc1F	CDK3 with cyclin E	enzyme activity	inhibitor	–	0.1 µM	activity vs control	96%
CN(C)CC#Cc1ccc(OCCCc2sc(N3CCc4cccc(C(=O)Nc5nc6ccccc6s5)c4C3)nc2C(=O)O)c(F)c1	CDK3	cell-free assay	–	competition with immobilised ligand	1 µM	remaining binding	68%
Cc1ccc(Nc2nccc(N(C)c3ccc4c(C)n(C)nc4c3)n2)cc1S(N)(=O)=O	CDK3 with cyclin E	enzyme activity	inhibitor	–	10 µM	inhibition	8%
Cc1cc(NC(=O)c2cccc(S(F)(F)(F)(F)F)c2)cc(-n2ccn3nc(-c4cccnc4)cc23)c1	CDK3	cell-free assay	–	competition with immobilised ligand	1 µM	remaining binding	100%
O=C(Nc1cnn(-c2csc(C(=O)NC3COC3)c2)c1)Nc1ccccc1Cl	CDK3 with cyclin E2	enzyme activity	inhibitor	–	5 µM	remaining activity	95.8%
CCCCN(CCCC)C(=O)CN1C[C@H](c2cc(OC)c3c(c2)OCO3)[C@@H](C(=O)O)[C@@H]1CC(C)(C)CCC	CDK3	cell-free assay	–	competition with immobilised ligand	1 µM	remaining binding	100%
CC(C)(C)c1nc2c(s1)c1nc(N)ncc1c1ccc(NS(=O)(=O)c3c(F)cccc3F)c(F)c12	CDK3 with cyclin E1	enzyme activity	inhibitor	radiometric	1 µM	remaining activity	98%
